Source: paper PMC9128166 (Cancer Science, 2022)
Values joined by “and” are separate entries in the source; they are usually repeats but may differ in a detail not shown here. Identical values can stand only once. “Also recorded” adds a separate entry of the source. Like-named read-outs stand apart in the source and are kept apart here.

Tests used:
[1] = format: in vivo, Japanese patients
[2] = Plasma pharmacokinetics of parsaclisib, cycle 1 day 15; format: in vivo, Japanese patients; settings: for Vd/F: Vz/F
[3] = Parsaclisib exposure and patient disposition; format: in vivo, Japanese patients
In short: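 Safety population: all enrolled patients given ≥1 dose. Regimen was 10 or 20 mg QD for 8 weeks, then QW, until progression, death, unacceptable toxicity or consent withdrawal. AEs were graded by NCI CTCAE v4.03. Treatment duration (d) = last dose − first dose + 1. QW-period duration (wk) = ceiling[(last dose − first QW dose + 1)/7]. Interruptions and reductions were tallied by dosing period.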

[4] = test system: plasma proteins associated with PI3Kδ inhibition; assay: Plasma proteomic pharmacodynamic biomarkers; format: in vivo, Japanese patients
[5] = cited from earlier work
[6] = Dose-limiting toxicity / MTD, 3 + 3 dose escalation and expansion; format: in vivo, Japanese patients
In short: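 Oral test compound in Japanese patients: once daily for 8 weeks, then the same dose weekly; starting dose 10 mg QD. Patients were hospitalised for the 28-day DLT period. DLTs were graded by NCI CTCAE v4.03. MTD was one level below the dose with DLT in ≥2 of 6 patients, with 3 added patients to confirm.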

[7] = test system: relapsed or refractory follicular lymphoma; assay: Investigator-assessed response; format: in vivo, Japanese patients
In short: (§1)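 Investigator-assessed response by Lugano criteria in the full analysis set (all treated patients). Patients received 10 or 20 mg QD orally for 8 weeks, then the same dose QW. CT, FDG-PET or PET-CT was chosen by subtype, using the same technique as at screening. Scans ran every 8 weeks through week 24, every 12 weeks through week 96, then every 24 weeks until progression.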

[8] = test system: relapsed or refractory diffuse large B‐cell lymphoma; assay: Investigator-assessed response; format: in vivo, Japanese patients
In short: as §1

[9] = Urine pharmacokinetics of parsaclisib, cycle 1 day 15; format: in vivo, Japanese patients
[10] = Any postbaseline abnormality, N = 17
[11] = Worst grade postbaseline Grade 3, N = 17
[12] = Worst grade postbaseline Grade 4, N = 17
[13] = among 16 patients with grade 0 at baseline
[14] = 10 mg QD, cycle 1 day 15, n 3, mean ± SD
[15] = 20 mg QD, cycle 1 day 15, n 11, mean ± SD
[16] = previous studies, patients with NHL

## CCOc1c([C@H](C)n2nc(C)c3c(N)ncnc32)cc(Cl)c(F)c1[C@@H]1CNC(=O)C1 [parsaclisib]
[1]; 5 of 17 patients, all during first 8 weeks
  treatment‐emergent new or worsening decreased neutrophils to grade 3 or 4: 29.4%
[1]; [10]
  Alanine aminotransferase (increased): 7 (41.2) n (%)
  Albumin (decreased): 9 (52.9) n (%)
  Alkaline phosphatase (increased): 7 (41.2) n (%)
  Aspartate aminotransferase (increased): 7 (41.2) n (%)
  Calcium (decreased): 8 (47.1) n (%)
  Creatinine (increased): 17 (100.0) n (%)
  Leukocytes (decreased): 9 (52.9) n (%)
  Neutrophils (decreased): 12 (70.6) n (%)
  Platelets (decreased): 7 (41.2) n (%)
  Potassium (increased): 5 (29.4) n (%)
  Sodium (decreased): 5 (29.4) n (%)
[1]; [11]
  Alanine aminotransferase (increased): 0 (0.0) n (%)
  Albumin (decreased): 0 (0.0) n (%)
  Alkaline phosphatase (increased): 0 (0.0) n (%)
  Aspartate aminotransferase (increased): 0 (0.0) n (%)
  Calcium (decreased): 0 (0.0) n (%)
  Creatinine (increased): 0 (0.0) n (%)
  Leukocytes (decreased): 0 (0.0) n (%)
  Neutrophils (decreased): 4 (23.5) n (%)
  Platelets (decreased): 0 (0.0) n (%)
  Potassium (increased): 0 (0.0) n (%)
  Sodium (decreased): 0 (0.0) n (%)
[1]; [12]
  Alanine aminotransferase (increased): 0 (0.0) n (%)
  Albumin (decreased): 0 (0.0) n (%)
  Alkaline phosphatase (increased): 0 (0.0) n (%)
  Aspartate aminotransferase (increased): 0 (0.0) n (%)
  Calcium (decreased): 0 (0.0) n (%)
  Creatinine (increased): 0 (0.0) n (%)
  Leukocytes (decreased): 0 (0.0) n (%)
  Neutrophils (decreased): 1 (5.9) n (%)
  Platelets (decreased): 0 (0.0) n (%)
  Potassium (increased): 0 (0.0) n (%)
  Sodium (decreased): 0 (0.0) n (%)
[1]; [13]
  shifts to increased ALT, grade 1: 5 patients
  shifts to increased ALT, grade 2: 2 patients
  shifts to increased AST, grade 1: 7 patients
[1]; human, in vivo
  treatment‐emergent elevations of ALT or AST to grade 3 or 4: No treatment‐emergent worsening in aminotransferase elevations to grade 3 or 4; also recorded: no treatment‐emergent elevations of ALT or AST to grade 3 or 4
[1]; shifts to grade 1 or 2
  elevation in ALT: 41.2%
  elevation in AST: 41.2%
[2]; [14]
  Accumulation ratio: 1.4 ± 0.2 (1.4, 17.1)
  CLss/F: 1.8 ± 0.6 (1.75, 30.9) L/h
  Cmin: 227 ± 83.2 nM and 227 ± 83.2 (215, 36.6) nM
[2]; 10 mg QD, cycle 1 day 15, n 3, median (range)
  Tmax: 1.0 (0.5–2.0) h
[2]; [15]
  Accumulation ratio: 1.2 ± 0.1 (1.2, 11.3)
  CLss/F: 2.3 ± 0.75 (2.2, 32.9) L/h
  Cmin: 303 ± 155 nM and 303 ± 155 (271, 51.0) nM
[2]; Total (10 and 20 mg QD), cycle 1 day 15, n 14, mean ± SD
  CLss/F: 2.2 ± 0.7 L/h and 2.2 ± 0.7 (2.1, 32.8) L/h
[2]; human, plasma, oral, 10 mg
  AUC: 12.5 µM·h
  Cmax: 1440 ± 502 nM
[2]; human, plasma, oral, 10 mg, Tmax, 10 mg QD, cycle 1 day 15, n 3, median (range)
  Tmax: 0.97 h
[2]; human, plasma, oral, 10 mg, 10 mg QD, cycle 1 day 15, n 3, mean ± SD
  Vd/F: 31.3 ± 9.8 L
[2]; human, plasma, oral, 10 mg, t½, 10 mg QD, cycle 1 day 15, n 3, mean ± SD
  half-life: 12.6 ± 4.6 h
[2]; human, plasma, oral, 20 mg
  AUC: 20.5 µM·h
  Cmax: 2630 ± 530 nM
[2]; human, plasma, oral, 20 mg, Tmax, 20 mg QD, cycle 1 day 15, n 11, median (range)
  Tmax: 0.55 h
[2]; human, plasma, oral, 20 mg, 20 mg QD, cycle 1 day 15, n 11, mean ± SD
  Vd/F: 31.1 ± 10.2 L
[2]; human, plasma, oral, 20 mg, t½, 20 mg QD, cycle 1 day 15, n 11, mean ± SD
  half-life: 9.8 ± 2.8 h
[2]; human, plasma, oral, steady‐state geometric mean t½, overall, dose‐independent
  half-life: 9.9 h
[3]; 10 mg QD + 10 mg QW (n = 3)
  Patients with dose interruption: 2 (66.7) n (%)
  Patients with dose reduction: 1 (33.3) n (%)
[3]; 20 mg QD + 20 mg QW (n = 14)
  Patients with dose interruption: 8 (57.1) n (%)
  Patients with dose reduction: 4 (28.6) n (%)
[3]; 2 of 17 patients (varicella zoster infection, pyrexia)
  patients who discontinued treatment due to AEs / TEAEs: 11.8%
[3]; 5 of 17 patients
  patients requiring a dose reduction: 29.4%
[3]; 6 of 17 patients
  patients remaining on study treatment at data cut‐off: 35.3%
[3]; 10 of 17 patients
  patients requiring a dose interruption during the treatment period: 58.8%
[3]; Total (N = 17)
  Patients with dose interruption: 10 (58.8) n (%)
  Patients with dose reduction: 5 (29.4) n (%)
[4]; 10 mg or 20 mg QW, weeks 12 and 24
  parsaclisib‐responsive proteins after transition to QW dosing: reverted partially or completely to baseline expression levels
[4]; FL and MZL (n = 11), approximately 1000 proteins analysed
  plasma proteins significantly changed following 4 weeks or 8 weeks of QD parsaclisib dosing: 23 plasma proteins
[5]; previous studies, patients with FL or MZL
  decreases in neutrophil count to grade 3 or 4: 13–14%
[5]; [16]
  ALT elevation: 13–26%
  AST elevation: 17–23%
[5]; primarily Western populations
  cough (TEAE): 17–22%
  nausea (TEAE): 14–26%
  pyrexia (TEAE): 13–17%
  rash (TEAE): 14–22%
[5]; prior studies, primarily Western populations
  diarrhea (TEAE): 20–44%
[6]; 20 mg QD for 8 weeks followed by 20 mg QW
  MTD: not considered to have exceeded the MTD; also recorded: the criteria for MTD was not exceeded
[6]; 20‐mg dose level, QD schedule
  DLTs during dose expansion: grade 3 febrile neutropenia on day 28 and grade 4 neutropenia on day 14 (each in 1 patient); also recorded: two DLTs occurred in one patient each
[6]; dose‐escalation phase, 10‐mg (n = 3) or 20‐mg (n = 3) dose level
  DLTs during the 28‐day DLT observation period: No DLTs
[7]; FL (n = 9)
  BOR, CMR/CR: 2 (22.2) n (%)
  BOR, NMR/SD: 0 (0.0) n (%)
  BOR, PMD/PD: 0 (0.0) n (%)
  BOR, PMR/PR: 7 (77.8) n (%)
  Objective response: 9 (100.0) n (%)
[7]; FL (n = 9), no postbaseline response data available
  BOR, Not assessed: 0 (0.0) n (%)
[7]; FL, 2 of 9 patients
  complete response: 22.2%
[7]; FL, 9 of 9 patients
  ORR: 100%
[7]; nine responders with FL
  observed PFS: 1.9–17.5 months
[8]; DLBCL (n = 6)
  BOR, CMR/CR: 0 (0.0) n (%)
  BOR, NMR/SD: 1 (16.7) n (%)
  BOR, PMD/PD: 3 (50.0) n (%)
  BOR, PMR/PR: 1 (16.7) n (%)
  Objective response: 1 (16.7) n (%)
[8]; DLBCL (n = 6), no postbaseline response data available
  BOR, Not assessed: 1 (16.7) n (%)
[8]; DLBCL, 1 of 6 patients (partial response)
  ORR: 16.7%
[8]; one responder with DLBCL
  observed PFS: 13.8 months
  observed response duration: 12.2 months
[9]; Total, cycle 1 day 15, n 14, mean ± SD (text: mean (range))
  Fe,0-8h (unchanged parsaclisib recovered in urine): 12.1 (5.4–20.4) %
[9]; human, urine, oral
  CL renal: 6.67 mL/min
